Reference: ChEMBL document CHEMBL3997800, “Discovery of Multitarget Agents Active as Broad-Spectrum Antivirals and Correctors of Cystic Fibrosis Transmembrane Conductance Regulator for Associated Pulmonary Diseases” (J Med Chem, 2017)
Calls of active or inactive are those of the source. The calls are words filed in the database; no cut-off is given here.

Columns and labels:
[1] = system: Enterovirus A71; experiment: Antiviral activity against Enterovirus 71 infected in RD cells assessed as reduction in virus-induced cytopathic effect incubated for 2 to 3 days; assay type: functional, cell-based
Procedure, shortened: (§1)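 RD cells seeded at 20 000/well in MEM with 2% FCS and infected with EV71. Three 8-step 1:5 dilution series from 100 μM. Incubated 2-3 days until maximal CPE, then scored for CPE reduction. EC50 is the median of three dose-response curves.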

[2] = Inhibition of full length recombinant His6-tagged PI4K3beta (unknown origin) expressed in Sf9 insect cells using PI : PS as substrate in presence of [gamma-33P]-ATP by scintillation counting method; set-up: species or system Homo sapiens
[3] = Selectivity index, ratio of CC50 for human RD cells to EC50 for Enterovirus 71; assay type: toxicity; details: read-out: Ratio CC50/EC50
Procedure, shortened: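 SI is CC50/EC50. CC50 is from the MTS assay on uninfected RD cells and EC50 from the EV71 CPE-reduction assay, both medians of three dose-response curves run in parallel.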

[4] = system: Cystic fibrosis transmembrane conductance regulator (Homo sapiens), P13569 [F508del]; experiment: Potentiator activity at CFTR F508 deletion mutant (unknown origin) expressed in HEK293 cells assessed as increase in aninon permeability at 10 uM […] by YFP probe based imaging method; assay type: cell-based
Chain of Cystic fibrosis transmembrane conductance regulator (Homo sapiens), P13569 [F508del] (P13569 as listed by the source): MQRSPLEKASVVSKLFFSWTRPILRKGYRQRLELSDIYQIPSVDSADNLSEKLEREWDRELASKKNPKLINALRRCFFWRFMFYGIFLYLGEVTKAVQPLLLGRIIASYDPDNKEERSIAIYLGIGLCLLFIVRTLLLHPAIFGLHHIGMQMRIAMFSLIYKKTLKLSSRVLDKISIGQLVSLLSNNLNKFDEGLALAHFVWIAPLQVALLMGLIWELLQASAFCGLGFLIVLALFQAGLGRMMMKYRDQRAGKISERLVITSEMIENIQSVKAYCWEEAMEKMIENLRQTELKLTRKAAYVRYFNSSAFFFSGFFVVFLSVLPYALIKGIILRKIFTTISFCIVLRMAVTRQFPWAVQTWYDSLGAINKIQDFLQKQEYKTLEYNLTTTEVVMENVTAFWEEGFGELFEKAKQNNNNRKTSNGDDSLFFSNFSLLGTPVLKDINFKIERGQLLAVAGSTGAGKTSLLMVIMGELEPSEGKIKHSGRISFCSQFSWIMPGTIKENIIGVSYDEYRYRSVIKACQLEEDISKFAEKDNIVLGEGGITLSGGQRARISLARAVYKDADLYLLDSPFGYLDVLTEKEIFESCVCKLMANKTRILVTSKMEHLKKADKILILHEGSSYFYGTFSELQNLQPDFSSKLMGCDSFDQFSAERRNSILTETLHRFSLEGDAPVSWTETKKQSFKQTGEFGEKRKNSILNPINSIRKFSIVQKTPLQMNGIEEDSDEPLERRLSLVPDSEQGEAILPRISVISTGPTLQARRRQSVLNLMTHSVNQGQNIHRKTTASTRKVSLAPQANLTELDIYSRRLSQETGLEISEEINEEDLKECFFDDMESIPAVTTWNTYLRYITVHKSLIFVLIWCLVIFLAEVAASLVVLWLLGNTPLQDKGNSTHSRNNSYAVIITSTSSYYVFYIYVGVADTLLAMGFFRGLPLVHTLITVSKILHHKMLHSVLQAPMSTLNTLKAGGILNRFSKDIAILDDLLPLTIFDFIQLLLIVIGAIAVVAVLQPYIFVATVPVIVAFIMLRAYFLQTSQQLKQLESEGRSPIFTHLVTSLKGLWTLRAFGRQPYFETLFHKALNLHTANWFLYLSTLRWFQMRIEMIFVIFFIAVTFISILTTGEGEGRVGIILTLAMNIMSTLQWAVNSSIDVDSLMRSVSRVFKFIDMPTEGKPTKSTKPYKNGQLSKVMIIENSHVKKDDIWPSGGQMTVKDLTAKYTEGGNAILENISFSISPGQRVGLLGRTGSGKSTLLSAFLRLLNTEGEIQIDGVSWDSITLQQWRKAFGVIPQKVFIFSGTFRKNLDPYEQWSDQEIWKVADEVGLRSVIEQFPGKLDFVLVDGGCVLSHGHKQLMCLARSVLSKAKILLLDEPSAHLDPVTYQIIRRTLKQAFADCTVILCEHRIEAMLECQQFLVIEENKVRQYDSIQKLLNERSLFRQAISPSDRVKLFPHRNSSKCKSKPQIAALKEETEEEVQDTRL

[5] = Inhibition of full length recombinant His6-tagged PI4K3alpha (unknown origin) expressed in Sf9 insect cells assessed as residual activity at 100 uM using PI : PS as substrate in presence of [gamma-33P]-ATP by scintillation counting method relative to control; details: Homo sapiens
[6] = biological target: PI3-kinase p110-alpha/p85-alpha (Homo sapiens) (UniProt P27986+P42336); experiment: Inhibition of full length recombinant human N-terminal His6-tagged PI3Kalpha (1 to 1068 residues)/full length human N-terminal myc-tagged P85alpha (1 to 724 residues) expressed in Sf9 insect cells assessed as residual activity at 100 uM using PI : PS as substrate in presence of [gamma-33P]-ATP by scintillation counting method relative to control
[7] = Cytotoxicity against human RD cells after 2 to 3 days by MTS method; assay type: cell-based
Procedure, shortened: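 Uninfected RD cells, 20 000/well in 2% FCS medium, run in parallel with the antiviral assay. Three 8-step 1:5 dilution series from 100 μM, 2-3 days. Read-out by 5% MTS, 1.5 h at 37 °C, absorbance 498 nm, as % of untreated controls. CC50 is the 50% metabolic activity point, median of 3 curves.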

[8] = system: enterovirus D68; experiment: Antiviral activity against Enterovirus 68 after 2 to 3 days; assay type: functional
[9] = system: rhinovirus B14; experiment: Antiviral activity against Rhinovirus 14 after 2 to 3 days by cell based MTS assay; assay type: functional
[10] = Cytotoxicity against human RD cells assessed as change in cell morphology by microscopic method; assay type: cell-based
Procedure, shortened: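 Uninfected, compound-treated RD cells were inspected by microscope. CC50 was taken from microscopically detectable alteration of cell morphology.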

[11] = system: rhinovirus A2; experiment: Antiviral activity against Rhinovirus 2 after 2 to 3 days by cell based MTS assay; assay type: functional
[12] = system: Echovirus E11; experiment: Antiviral activity against Echovirus 11 after 2 to 3 days; assay type: functional; details: Enterovirus B
[13] = system: Poliovirus 1; experiment: Antiviral activity against Poliovirus 1 after 2 to 3 days by cell based MTS assay; assay type: functional; details: Enterovirus C
Procedure, shortened: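 Vero cells seeded at 20 000/well in MEM with 2% FCS. Three 8-step 1:5 dilution series from 100 μM, then virus, then cells; 2–3 days until maximal CPE. Read-out: 5% MTS for 1.5 h at 37°C, absorbance at 498 nm, expressed as % of untreated controls. EC50 taken as the median of 3 dose-response curves.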

[14] = Selectivity index, ratio of CC50 for human RD cells assessed as change in cell morphology to EC50 for Enterovirus 71; assay type: toxicity; details: read-out: Ratio CC50/EC50
Procedure, shortened: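 SI is CC50/EC50. CC50 is from microscopically detected morphology change in uninfected RD cells and EC50 from the EV71 CPE-reduction assay in RD cells.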

[15] = system: Coxsackievirus B3; experiment: Antiviral activity against Coxsackievirus B3 after 2 to 3 days by cell based MTS assay; assay type: functional; details: Enterovirus B
[16] = system: Enterovirus A71; experiment: Antiviral activity against Enterovirus 71 infected in RD cells assessed as reduction in virus-induced cytopathic effect; assay type: functional, cell-based; details: Enterovirus A; procedure, shortened: as §1
[17] = system: Cystic fibrosis transmembrane conductance regulator (Homo sapiens), P13569 [F508del]; experiment: Corrector activity at CFTR F508 deletion mutant (unknown origin) expressed in HEK293 cells assessed as increase in steady-state level of F508 deletion mutant at plasma membrane at 10 uM preincubated for 24 hrs followed by compound washout by pHTomato dye based fluorescence imaging method; assay type: cell-based
Procedure, shortened: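 HEK293 cells were transiently transfected (Lipofectamine 2000) with F508del-CFTR-pHTomato plus co-expressed soluble eGFP, then kept 24 h at 37 °C. Next, 24 h at 30 °C with 10 μM drug. Imaging in pH 7.4 HEPES buffer, then extracellular pH shifted to ~6.5 (MES) and ~8.8 (Tris). The eGFP-normalized fluorescence rise (ΔF) estimates membrane CFTR.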

[18] = Enterovirus A, RD, read-out: EC50

SMILES | EC50 [1] | IC50 ([2]; read-out: IC50) [µM] | selectivity ratio [3] | Activity [4] | Activity [5] [%] | EC50 [1, 18] [µM] | Activity [6] [%] | CC50 [7] [µM] | also measured
CC(=O)c1cccc(Nc2nc(-c3sc(NC(=S)NC4CCCCC4)nc3C)cs2)c1 | Not Active | > 50 | – | – | – | – | – | – | –
CC(=O)Nc1nc(C)c(-c2csc(Nc3ccccc3)n2)s1 | – | 2.48 | 9.64 | inactive | 58 | 1.93 | 81 | 18.6 | –
CC(=O)c1cccc(Nc2nc(-c3sc(NC(=S)Nc4ccccc4)nc3C)cs2)c1 | Not Active | > 50 | – | – | – | – | – | – | –
CC(=O)c1cccc(Nc2nc(-c3sc(NC(=O)NC45CC6CC(CC(C6)C4)C5)nc3C)cs2)c1 | Not Active | 12.4 | – | – | – | – | – | – | –
CC(=O)c1cccc(Nc2nc(-c3sc(NC(=O)Nc4ccccc4)nc3C)cs2)c1 | Not Active | 7.69 | – | – | – | – | – | – | –
CC(=O)Nc1cccc(NC(=S)Nc2cccc(C(C)=O)c2)c1 | Not Active | – | – | – | – | – | – | – | IC50 [2]: Not Active
CC(=O)Nc1nc(C)c(-c2csc(Nc3cccc(C(C)=O)c3)n2)s1 | – | 0.48 | 17.9 | inactive | 52 | 0.92 | 37 | 16.5 | EC50 [8]: Not Active; EC50 ([9]; Rhinovirus B, read-out: EC50): > 268 µM; CC50 [10]: 9.73 µM; EC50 [11]: Not Active; EC50 [12]: 1.57 µM; EC50 [13]: 3.09 µM; selectivity ratio [14]: 10.6; EC50 [15]: 2.17 µM
COc1ccc(-c2c(C)nn3c(NCCN4CCOCC4)cc(C)nc23)cc1OC | – | – | – | – | – | – | – | – | EC50 [16]: 0.73 µM
COc1ccc(Cl)cc1Nc1nnc(-c2csc(NC(=O)C(C)(C)C)n2)o1 | Not Active | – | – | – | – | – | – | – | IC50 [2]: Not Active
CCC(=O)Nc1nc(C)c(-c2csc(Nc3ccc(N(C)C)cc3)n2)s1 | – | 50 | 6 | – | – | 8.58 | – | 51.6 | CC50 [10]: 142 µM
CC(=O)c1cccc(Nc2nc(-c3sc(NC(=O)C(C)(C)C)nc3C)cs2)c1 | – | 0.32 | 29.4 | inactive | 71 | 0.27 | 93 | 7.94 | EC50 ([8]; Enterovirus D, read-out: EC50): 1.38 µM; EC50 ([9]; Rhinovirus B, read-out: EC50): 4.85 µM; CC50 [10]: 8.83 µM; EC50 ([11]; Rhinovirus A, read-out: EC50): 2.01 µM; EC50 [12]: 0.72 µM; EC50 [13]: < 1.41 µM; selectivity ratio [14]: 32.7
CC(=O)c1cccc(Nc2nc(-c3sc(NC(=O)NC4CCCCC4)nc3C)cs2)c1 | – | 1.82 | 4.4 | – | – | 2 | – | 8.87 | –
CC(=O)Nc1nc(C)c(-c2csc(Nc3cccc(O)c3)n2)s1 | Not Active | 2.63 | – | – | – | – | – | – | –
COc1ccc(Cl)cc1Nc1nnc(-c2csc(NC(=O)C(C)(C)C)n2)s1 | Not Active | – | – | – | – | – | – | – | IC50 [2]: Not Active
COc1cccc(Nc2nc(-c3sc(NC(C)=O)nc3C)cs2)c1 | – | 1.55 | 5.9 | inactive | 71 | 1.2 | 51 | 9.17 | –
CC(=O)Nc1nc(C)c(-c2csc(Nc3ccc(C(C)=O)cc3)n2)s1 | – | 3.71 | 8.2 | inactive | 73 | 0.68 | 100 | 5.59 | –
CC(=O)Nc1nc(C)c(-c2c[nH]c(Nc3cccc(C(C)=O)c3)n2)s1 | – | > 50 | – | – | – | > 90.2 | – | 85.7 | CC50 [10]: 64.2 µM
CC(=O)c1cccc(Nc2nc(-c3sc(NC(=O)NCc4ccc(Cl)cc4)nc3C)cs2)c1 | – | 3.95 | 4.4 | – | – | 4.77 | – | 20.9 | –
CCC(=O)Nc1nc(C)c(-c2csc(Nc3cccc(C(C)=O)c3)n2)s1 | – | 0.27 | 26.6 | inactive | 72 | 0.38 | 40 | 10.1 | EC50 [8]: Not Active; EC50 [9]: Not Active; CC50 [10]: 6.37 µM; Activity [17]: Active; EC50 ([11]; Rhinovirus A, read-out: EC50): > 259 µM; EC50 [12]: 0.97 µM; EC50 [13]: < 1.52 µM; selectivity ratio [14]: 23.6; EC50 [15]: 2.16 µM
CC(=O)c1cccc(Nc2nc(-c3sc(NC(=O)c4ccc(C)cc4)nc3C)cs2)c1 | – | > 50 | – | – | – | > 55.7 | – | – | –
CC(=O)c1cccc(NC(=S)Nc2cccc(NC(=O)C(C)(C)C)c2)c1 | Not Active | – | – | – | – | – | – | – | IC50 [2]: Not Active
CC(=O)c1cccc(Nc2nc(-c3sc(NC(=O)c4ccc(I)cc4)nc3C)cs2)c1 | – | > 50 | – | – | – | > 44.6 | – | – | –
CC(=O)c1cccc(Nc2nc(-c3sc(NC(=O)c4ccccc4)nc3C)cs2)c1 | – | 18.9 | 11.3 | inactive | 81 | 0.51 | 54 | 5.75 | EC50 [8]: Not Active; EC50 ([9]; Rhinovirus B, read-out: EC50): > 230 µM; CC50 [10]: 11.8 µM; Activity [17]: Active; EC50 ([11]; Rhinovirus A, read-out: EC50): 2.05 µM; EC50 [12]: 1.77 µM; EC50 [13]: 2.23 µM; selectivity ratio [14]: 23.1; EC50 [15]: 2.19 µM
CC(=O)c1cccc(Nc2nc(-c3sc(NC(=O)C(F)(F)F)nc3C)cs2)c1 | – | 21.9 | 12.9 | inactive | 73 | 2 | 85 | 25.8 | EC50 ([9]; Rhinovirus B, read-out: EC50): 10.6 µM; CC50 [10]: 30.1 µM; EC50 ([11]; Rhinovirus A, read-out: EC50): 10.6 µM; EC50 [12]: 3.51 µM; EC50 [13]: 2.86 µM; selectivity ratio [14]: 15; EC50 [15]: 3.87 µM
